Experimental findings from ChEMBL document CHEMBL3739308, “Resveratrol-Related Polymethoxystilbene Glycosides: Synthesis, Antiproliferative Activity, and Glycosidase Inhibition” (J Nat Prod, 2015) are described below.

The subject of one data set is SH-SY5Y. Briefly: Antiproliferative activity against human SH-SY5Y cells after 72 hrs by MTT-based Mosmann assay relative to control. The data set is classed as functional. The method in brief:
(§1)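 Cells seeded at (2.5−3.0) × 10^3 per well, treated after 24 h with compound at final 0.01−100 μM; 0.5−1% DMSO controls. Exposure 3 days (72 h) at 37 °C, 5% CO2; MTT read at 570 nm, 6−8 wells per value. GI50 by NCI formula 100(T − T0)/(C − T0) = 50 versus time-zero and DMSO-control OD; mean ± SD of four experiments.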
On the technique in general: Tetrazolium dyes change colour on reduction, which living cells bring about.

Data set [1] is described as follows: Antiproliferative activity against human Caco2 cells after 72 hrs by MTT-based Mosmann assay relative to control. The data set is classed as functional. The settings on record: Caco-2, 72 h. The method, boiled down: as §1
Data set [2] in a line: Drug level in phosphate buffer treated with (2R,3S,4S,5S)-2-[2-(4-Methoxystyryl)-4,6-dimethoxyphenoxy]-tetrahydro-6-hydroxymethyl-2H-pyran-3,4,5-triol at 5 x 10^-5 M at pH 7.2 at 37 degC after 72 hrs by HPLC analysis in presence of Aspergillus oryzae beta-galactosidase. In kind it is ADME. The settings on record: pH 7.2, 72 h. The method, boiled down:
(§2)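 Glycoside diluted from DMSO into 0.050 M Na2HPO4/KH2PO4 pH 7.2 to final 5.0 × 10−5 M (≤1.0% DMSO). Almond β-glucosidase (1.2 U/mL) or A. oryzae β-galactosidase (0.7 U/mL) added; 37 °C, shaking at 400 rpm, sampled up to 96 h. Enzyme-free controls run. Reversed-phase HPLC at 305 nm; released aglycone quantified against 10−5−10−6 M calibration curves. Triplicate.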

The target of data set [3] is β-galactosidase (Aspergillus Oryzae) (Aspergillus oryzae, UniProt Q2UCU3). Kind of data set: Inhibition of Aspergillus oryzae beta-galactosidase using oNP-beta-Gal as substrate assessed as release of o-nitrophenol incubated for 30 mins by spectrophotometric analysis. The method, boiled down:
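Inhibition assay (modified Tsujii method) at 25 °C. Substrate at 6.5 × 10−5 M final in DMSO/phosphate buffer (Na2HPO4/KH2PO4 0.050 M, pH 7.2). Enzyme at 4.0 U/mL. Compound stocks 2.6−4.7 × 10−4 M, five concentrations; DMSO ≤1.0% final. Absorbance read at 400 nm. Percent inhibition taken from residual activity versus no-compound control. IC50 is the mean of three experiments.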

Data set [4] is described as follows: (§3) Half life in phosphate buffer assessed as almond beta-glucosidase-mediated compound hydrolysis at 5 x 10^-5 M at pH 7.2 at 37 degC measured within 96 hrs by HPLC analysis. The data set is classed as ADME. Conditions: prunus dulcis, buffer, pH 7.2, 96 h, 50 µM; call rule not given here. The method, boiled down: as §2
The nature of data set [5]: Inhibition of Saccharomyces cerevisiae alpha-glucosidase using pNP-alpha-Glc as substrate assessed as release of p-nitrophenol incubated for 2 hrs by spectrophotometric analysis. The method in brief: (§4)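 Substrate at final 6.5 × 10−5 M in DMSO/0.050 M phosphate buffer pH 7.2, 25 °C, with five inhibitor levels (≤1.0% DMSO). Enzyme: 2.0 U/mL yeast α-glucosidase, 2 h; 2.9 U/mL almond β-glucosidase, 30 min. Nitrophenol release read at 400 nm; % inhibition from residual activity versus no-compound activity; IC50 = 50% inhibition. Triplicate; mean ± SD of three experiments.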

The nature of data set [6]: Stability of the compound in phosphate buffer assessed as Aspergillus oryzae beta-galactosidase-mediated compound hydrolysis at 5 x 10^-5 M at pH 7.2 at 37 degC measured within 96 hrs by HPLC analysis. Conditions: pH 7.2, 96 h, 50 µM. The data set is classed as ADME. The method, boiled down:
as §2

Data set [7] is described as follows: Inhibition of almond beta-glucosidase using pNP-beta-Glc as substrate assessed as release of p-nitrophenol incubated for 30 mins by spectrophotometric analysis. Also noted: species or system Prunus dulcis. The method in brief: as §4
In another data set the test system is beta-glucosidase. The data set is described as §3. The data set is classed as ADME. Conditions: prunus dulcis, almond beta-glucosidase in phosphate buffer, pH 7.2. The method in brief:
as §2

The next data set deals with beta-galactosidase. Briefly: Half life in phosphate buffer assessed as Aspergillus oryzae beta-galactosidase-mediated compound hydrolysis at 5 x 10^-5 M at pH 7.2 at 37 degC measured within 96 hrs by HPLC analysis.
Data set [8] is described as follows: Antiproliferative activity against human Caco2 cells. In kind it is functional, cell-based. Conditions: Caco-2. The method, boiled down:
as §1

A word on the GI50: it is the concentration that inhibits growth by half. Read a low GI50 as more potent growth inhibition. The term IC50 denotes the concentration needed to halve the response being measured. A word on the half-life: it is the time in which the quantity being followed falls by half.

Structures are written as SMILES.

Sequence of β-galactosidase (Aspergillus Oryzae) (Q2UCU3 whole entry, looked up): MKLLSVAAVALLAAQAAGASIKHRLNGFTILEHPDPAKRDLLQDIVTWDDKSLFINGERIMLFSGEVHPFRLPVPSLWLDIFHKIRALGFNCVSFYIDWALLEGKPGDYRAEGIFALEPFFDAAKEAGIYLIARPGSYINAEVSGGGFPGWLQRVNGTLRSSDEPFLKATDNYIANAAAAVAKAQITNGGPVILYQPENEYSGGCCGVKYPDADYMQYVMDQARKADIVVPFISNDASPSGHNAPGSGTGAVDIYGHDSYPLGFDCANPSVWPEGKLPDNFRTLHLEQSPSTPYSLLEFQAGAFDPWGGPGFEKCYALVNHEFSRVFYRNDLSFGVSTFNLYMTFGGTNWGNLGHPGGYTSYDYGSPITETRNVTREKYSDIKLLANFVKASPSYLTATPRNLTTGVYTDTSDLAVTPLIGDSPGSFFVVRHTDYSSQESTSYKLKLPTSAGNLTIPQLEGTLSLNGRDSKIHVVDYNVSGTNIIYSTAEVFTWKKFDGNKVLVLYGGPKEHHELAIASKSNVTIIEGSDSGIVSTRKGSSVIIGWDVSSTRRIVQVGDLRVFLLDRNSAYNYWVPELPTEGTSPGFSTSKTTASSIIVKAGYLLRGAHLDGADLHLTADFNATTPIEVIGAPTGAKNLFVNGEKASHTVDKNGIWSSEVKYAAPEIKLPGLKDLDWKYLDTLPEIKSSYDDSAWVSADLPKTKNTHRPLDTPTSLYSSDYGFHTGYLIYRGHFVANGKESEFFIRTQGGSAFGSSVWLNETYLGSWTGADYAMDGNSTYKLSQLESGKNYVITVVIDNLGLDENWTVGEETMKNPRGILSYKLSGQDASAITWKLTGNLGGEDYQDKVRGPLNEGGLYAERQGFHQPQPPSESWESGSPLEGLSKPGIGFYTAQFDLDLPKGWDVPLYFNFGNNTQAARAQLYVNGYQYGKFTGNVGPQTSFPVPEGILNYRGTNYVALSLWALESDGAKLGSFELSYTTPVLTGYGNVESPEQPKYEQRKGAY

On to `COc1cc(/C=C/c2cc(OC)cc(OC)c2O)cc(OC)c1`, for which the GI50 (in the data set with SH-SY5Y; in [1]) was > 10 µM each time.

In the case of `COc1cc(/C=C/c2ccc(OC)c(OC)c2)c(O)c(OC)c1`, the GI50 with SH-SY5Y stood at 14.3 µM; in data set [1], 3 µM.

Regarding `COc1ccc(/C=C/c2cc(OC)cc(OC)c2O)cc1`, the GI50 in the data set on SH-SY5Y stood at 4.5 µM; in [1], 5.8 µM. The Drug metabolism entry in [2] is “metabolite_detected”.

In the case of `COc1ccc(/C=C/c2cc(OC)cc(OC)c2O[C@H]2O[C@H](CO)[C@H](O)[C@H](O)[C@H]2O)cc1`, the IC50 in data set [3] came to 298 µM; in [5], 201 µM; in data set [7] (read-out: IC50) it was 350 µM. For the same compound, the Stability entry in data set [4] and in data set [6] was “Stable” each time. In addition, the GI50 in the data set with SH-SY5Y was 48.4 µM; in data set [1], > 10 µM.

As to `COc1cc(/C=C/c2cc(OC)cc(OC)c2O[C@H]2O[C@H](CO)[C@@H](O)[C@H](O)[C@H]2O)cc(OC)c1`, the IC50 in data set [3] was 297 µM; in [5], 133 µM; in data set [7] (read-out: IC50) it was 272 µM. The half-life at 50 µM with beta-glucosidase was 70 h. Also, the GI50 is > 10 µM with SH-SY5Y and 44.2 µM in [1]. The Stability entry in [6] is “Stable”.

Regarding `COc1cc(/C=C/c2ccc(OC)c(OC)c2)c(O[C@H]2O[C@H](CO)[C@@H](O)[C@H](O)[C@H]2O)c(OC)c1`, the results for the IC50 in data set [3], in [5] and in [7] (read-out: IC50) were 258 µM, 78 µM and 192 µM, respectively. Moreover, the half-life at 50 µM in the data set on beta-glucosidase is 20 h. Moreover, the GI50 (in the data set on SH-SY5Y; in data set [1]) was > 10 µM in each case. Further, the Stability result in data set [6] is “Stable”.

On to `COc1cc(/C=C/c2cc(OC)cc(OC)c2O[C@H]2O[C@H](CO)[C@H](O)[C@H](O)[C@H]2O)cc(OC)c1`, for which the IC50 in data set [3] was 296 µM; in data set [5], 332 µM; in data set [7] it was “Not Active”. For the same compound, the Stability result in data set [4] and in data set [6] was “Stable” throughout. Besides, the figures for the GI50 (with SH-SY5Y; in data set [1]) were 22.5 µM and 16 µM, respectively.

`COc1ccc(/C=C/c2cc(OC)cc(OC)c2O[C@H]2O[C@H](CO)[C@@H](O)[C@H](O)[C@H]2O)cc1`: the half-life at 50 µM in the data set on beta-glucosidase is 11 h; in the data set with beta-galactosidase it was 77 h. In addition, the IC50 in [5] amounted to 91 µM; in [7] (read-out: IC50) it was 208 µM. Further, the GI50 in the data set on SH-SY5Y is 21.9 µM; in data set [1], > 10 µM.

With `COc1cc(/C=C/c2ccc(OC)c(OC)c2)c(O[C@H]2O[C@H](CO)[C@H](O)[C@H](O)[C@H]2O)c(OC)c1`, the IC50 in [3] was 299 µM; in data set [5], 70 µM; in [7] (read-out: IC50), 170 µM. For the same compound, the Stability result in [4] and in data set [6] was “Stable” throughout. Moreover, the GI50 (in the data set with SH-SY5Y; in data set [1]) was > 10 µM each time.

In turn, `COc1cc(/C=C/C(=O)CC(=O)/C=C/c2ccc(O)c(OC)c2)ccc1O` [CURCUMIN] displayed an IC50 in [8] of 10.3 µM.

`CC/C(=C(/CC)c1ccc(O)cc1)c1ccc(O)cc1` [DIETHYLSTILBESTROL] displayed an IC50 in data set [8] of 75 µM.

Regarding `O=c1[nH]cc(F)c(=O)[nH]1` [FLUOROURACIL], the GI50 in the data set on SH-SY5Y stood at 1.5 µM; in data set [1] it was 2.2 µM.
